Converted amounts (≈) assume the structure as drawn.
Experiments:
[1] = tested on: Serratia marcescens; test: In vitro minimum inhibitory concentration for Serratia marcescens (ATCC-27117) by agar dilution method; type: functional; settings: Serratia marcescens; read-out: MIC
Method in brief: (§1)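 Two-fold serial dilutions of each compound dispersed in Mueller-Hinton agar; plates spot-inoculated with 2 μL of standard test strain at 10^7 CFU/mL, incubated 37 °C for 20 h; MIC read as lowest concentration inhibiting growth.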

[2] = tested on: Salmonella typhimurium; test: In vitro minimum inhibitory concentration for Salmonella Typhimurium (ATCC-14028) by agar dilution method; type: functional, Salmonella enterica subsp. enterica serovar Typhimurium; settings: Salmonella enterica; read-out: MIC; method in brief: as §1
[3] = tested on: Klebsiella aerogenes; test: In vitro minimum inhibitory concentration for Enterobacter aerogenes (ATCC-29751) by agar dilution method; type: functional; settings: Klebsiella aerogenes; read-out: MIC; method in brief: as §1
[4] = tested on: Pseudomonas aeruginosa; test: In vitro minimum inhibitory concentration for Pseudomonas aeruginosa (ATCC 10145) by agar dilution method; type: functional; method in brief: as §1
[5] = tested on: Escherichia coli; test: In vitro minimum inhibitory concentration for Escherichia coli (ATCC-10536) by agar dilution method; type: functional; settings: Escherichia coli; read-out: MIC; method in brief: as §1
[6] = tested on: Proteus vulgaris; test: In vitro minimum inhibitory concentration for Proteus vulgaris (ATCC-6059) by agar dilution method; type: functional; settings: Proteus vulgaris; read-out: MIC; method in brief: as §1
[7] = tested on: Staphylococcus epidermidis; test: In vitro minimum inhibitory concentration for Staphylococcus epidermidis (ATCC-12228) by agar dilution method; type: functional; settings: Staphylococcus epidermidis; read-out: MIC; method in brief: as §1
[8] = tested on: Enterobacter cloacae; test: In vitro minimum inhibitory concentration for Enterobacter cloacae (ATCC-27508) by agar dilution method; type: functional; settings: Enterobacter cloacae; read-out: MIC; method in brief: as §1
[9] = tested on: Staphylococcus aureus; test: In vitro minimum inhibitory concentration for Staphylococcus aureus (ATCC 6538p) by agar dilution method; type: functional; settings: Staphylococcus aureus, ATCC 6538p; read-out: MIC; method in brief: as §1
[10] = tested on: Pseudomonas aeruginosa; test: In vitro minimum inhibitory concentration for Pseudomonas aeruginosa (ATCC-27853) by agar dilution method; type: functional; settings: Pseudomonas aeruginosa; read-out: MIC; method in brief: as §1
[11] = tested on: Klebsiella pneumoniae; test: In vitro minimum inhibitory concentration for Klebsiella pneumoniae (ATCC-10031) by agar dilution method; type: functional; settings: Klebsiella pneumoniae; read-out: MIC
[12] = tested on: Citrobacter freundii; test: In vitro minimum inhibitory concentration for Citrobacter freundii (ATCC-8090) by agar dilution method; type: functional; settings: Citrobacter freundii; read-out: MIC; method in brief: as §1
[13] = tested on: Staphylococcus aureus; test: In vitro minimum inhibitory concentration for Staphylococcus aureus (ATCC 6538p) by agar dilution method

Compound `C[n+]1c(O)cc(O)nc1SCC1=C(C(=O)[O-])N2C(=O)C(NC(=O)/C(=N\OC(C)(C)C(=O)O)c3cnc(N)s3)C2SC1` (stereo unspecified) has an MIC [1] of 16 µg/mL (≈ 25.6 µM), an MIC [2] of 16 µg/mL (≈ 25.6 µM) and an MIC [3] of 16 µg/mL (≈ 25.6 µM). For the same compound, the MIC [4] was 32 µg/mL (≈ 51.1 µM), the MIC [5] was 4 µg/mL (≈ 6.39 µM) and the MIC [6] was 0.5 µg/mL (≈ 0.799 µM). For the same compound, the MIC [7] was > 128 µg/mL, the MIC [8] was 1 µg/mL (≈ 1.6 µM) and the MIC [9] was > 128 µg/mL. The MIC [10] was 16 µg/mL (≈ 25.6 µM), the MIC [11] was 2 µg/mL (≈ 3.2 µM) and the MIC [12] was 4 µg/mL (≈ 6.39 µM).

`Cc1c(N)nc(SCC2=C(C(=O)[O-])N3C(=O)C(NC(=O)/C(=N\OC(C)(C)C(=O)O)c4cnc(N)s4)C3SC2)[n+]2ncn(C)c12` (stereo unspecified) showed an MIC [1] of 0.25 µg/mL (≈ 0.377 µM), an MIC [2] of 0.25 µg/mL (≈ 0.377 µM) and an MIC [3] of 1 µg/mL (≈ 1.51 µM). For the same compound, the MIC [4] was 4 µg/mL (≈ 6.04 µM), the MIC [5] was 0.13 µg/mL (≈ 0.196 µM) and the MIC [6] was 0.06 µg/mL (≈ 0.0905 µM). For the same compound, the MIC [7] was 2 µg/mL (≈ 3.02 µM), the MIC [8] was 0.02 µg/mL (≈ 0.0302 µM) and the MIC [9] was 8 µg/mL (≈ 12.1 µM). The MIC [10] was 2 µg/mL (≈ 3.02 µM), the MIC [11] was 0.06 µg/mL (≈ 0.0905 µM) and the MIC [12] was 0.06 µg/mL (≈ 0.0905 µM).

For `CC(C)(O/N=C(\C(=O)NC1C(=O)N2C(C(=O)[O-])=C(CSc3nc(N)cc(N)[n+]3N)CSC12)c1cnc(N)s1)C(=O)O` (stereo unspecified), the MIC [1] was 0.06 µg/mL (≈ 0.096 µM), the MIC [2] was 0.13 µg/mL (≈ 0.208 µM) and the MIC [3] was 1 µg/mL (≈ 1.6 µM). It also gave an MIC [4] of 1 µg/mL (≈ 1.6 µM), an MIC [5] of 0.06 µg/mL (≈ 0.096 µM) and an MIC [6] of 0.02 µg/mL (≈ 0.032 µM). It also gave an MIC [7] of 2 µg/mL (≈ 3.2 µM), an MIC [8] of 0.02 µg/mL (≈ 0.032 µM) and an MIC [9] of 4 µg/mL (≈ 6.4 µM). For the same compound, the MIC [10] was 1 µg/mL (≈ 1.6 µM), the MIC [11] was 0.06 µg/mL (≈ 0.096 µM) and the MIC [12] was 0.06 µg/mL (≈ 0.096 µM).

With `CC(C)(O/N=C(\C(=O)NC1C(=O)N2C(C(=O)[O-])=C(CSc3nc(N)cc(N)[n+]3-c3ccccc3)CSC12)c1cnc(N)s1)C(=O)O` (stereo unspecified) the MIC [1] was 0.5 µg/mL (≈ 0.729 µM), the MIC [2] was 0.5 µg/mL (≈ 0.729 µM) and the MIC [3] was 0.5 µg/mL (≈ 0.729 µM). The MIC [4] was 4 µg/mL (≈ 5.83 µM), the MIC [5] was 0.25 µg/mL (≈ 0.365 µM) and the MIC [6] was 0.13 µg/mL (≈ 0.19 µM). The MIC [7] was 2 µg/mL (≈ 2.92 µM), the MIC [8] was 0.06 µg/mL (≈ 0.0875 µM) and the MIC [9] was 4 µg/mL (≈ 5.83 µM). It also gave an MIC [10] of 2 µg/mL (≈ 2.92 µM), an MIC [11] of 0.13 µg/mL (≈ 0.19 µM) and an MIC [12] of 0.25 µg/mL (≈ 0.365 µM).

In the case of `COc1cc(N)nc(SCC2=C(C(=O)[O-])N3C(=O)C(NC(=O)/C(=N\OC(C)(C)C(=O)O)c4cnc(N)s4)C3SC2)[n+]1C` (stereo unspecified), the MIC [1] is reported as 0.25 µg/mL (≈ 0.391 µM), the MIC [2] is reported as 0.25 µg/mL (≈ 0.391 µM) and the MIC [3] is reported as 4 µg/mL (≈ 6.26 µM). The MIC [4] was 4 µg/mL (≈ 6.26 µM), the MIC [5] was 0.06 µg/mL (≈ 0.0939 µM) and the MIC [6] was 0.13 µg/mL (≈ 0.204 µM). It also gave an MIC [7] of 1 µg/mL (≈ 1.57 µM), an MIC [8] of 0.02 µg/mL (≈ 0.0313 µM) and an MIC [9] of 4 µg/mL (≈ 6.26 µM). It also gave an MIC [10] of 2 µg/mL (≈ 3.13 µM), an MIC [11] of 0.06 µg/mL (≈ 0.0939 µM) and an MIC [12] of 0.13 µg/mL (≈ 0.204 µM).

`CCC[n+]1c(N)cc(N)nc1SCC1=C(C(=O)[O-])N2C(=O)C(NC(=O)/C(=N\OC(C)(C)C(=O)O)c3cnc(N)s3)C2SC1` (stereo unspecified) showed an MIC [1] of 0.25 µg/mL (≈ 0.384 µM), an MIC [2] of 0.25 µg/mL (≈ 0.384 µM) and an MIC [3] of 2 µg/mL (≈ 3.07 µM). The MIC [4] was 4 µg/mL (≈ 6.14 µM), the MIC [13] was 2 µg/mL (≈ 3.07 µM) and the MIC [5] was 0.13 µg/mL (≈ 0.199 µM). The MIC [6] was 0.06 µg/mL (≈ 0.0921 µM), the MIC [7] was 2 µg/mL (≈ 3.07 µM) and the MIC [8] was 0.03 µg/mL (≈ 0.046 µM). For the same compound, the MIC [10] was 2 µg/mL (≈ 3.07 µM), the MIC [11] was 0.13 µg/mL (≈ 0.199 µM) and the MIC [12] was 0.25 µg/mL (≈ 0.384 µM).

Compound `CC(C)(O/N=C(\C(=O)NC1C(=O)N2C(C(=O)[O-])=C(CSc3nc(N)c4c([n+]3N)CCCC4)CSC12)c1cnc(N)s1)C(=O)O` (stereo unspecified) has an MIC [1] of 0.25 µg/mL (≈ 0.377 µM), an MIC [2] of 0.13 µg/mL (≈ 0.196 µM) and an MIC [3] of 0.5 µg/mL (≈ 0.753 µM). For the same compound, the MIC [4] was 4 µg/mL (≈ 6.03 µM), the MIC [5] was 0.06 µg/mL (≈ 0.0904 µM) and the MIC [6] was 0.06 µg/mL (≈ 0.0904 µM). It also gave an MIC [7] of 2 µg/mL (≈ 3.01 µM), an MIC [8] of 0.02 µg/mL (≈ 0.0301 µM) and an MIC [9] of 4 µg/mL (≈ 6.03 µM). For the same compound, the MIC [10] was 2 µg/mL (≈ 3.01 µM), the MIC [11] was 0.06 µg/mL (≈ 0.0904 µM) and the MIC [12] was 0.06 µg/mL (≈ 0.0904 µM).

`CN(C)c1cc2n(C)cc[n+]2c(SCC2=C(C(=O)[O-])N3C(=O)C(NC(=O)/C(=N\OC(C)(C)C(=O)O)c4cnc(N)s4)C3SC2)n1` (stereo unspecified) was tested, and the MIC [1] was 0.5 µg/mL (≈ 0.74 µM), the MIC [2] was 0.5 µg/mL (≈ 0.74 µM) and the MIC [3] was 4 µg/mL (≈ 5.92 µM). The MIC [4] was 8 µg/mL (≈ 11.8 µM), the MIC [5] was 0.13 µg/mL (≈ 0.192 µM) and the MIC [6] was 0.25 µg/mL (≈ 0.37 µM). For the same compound, the MIC [7] was 1 µg/mL (≈ 1.48 µM), the MIC [8] was 0.06 µg/mL (≈ 0.0888 µM) and the MIC [9] was 2 µg/mL (≈ 2.96 µM). It also gave an MIC [10] of 4 µg/mL (≈ 5.92 µM), an MIC [11] of 0.13 µg/mL (≈ 0.192 µM) and an MIC [12] of 0.25 µg/mL (≈ 0.37 µM).

— ChEMBL document CHEMBL1127395, “Synthesis and antimicrobial activity of novel 3-[(aminopyrimidiniumyl)thio]methyl cephalosporins” (1994)
